ChEMBL document CHEMBL3817744, “5'-Substituted Amiloride Derivatives as Allosteric Modulators Binding in the Sodium Ion Pocket of the Adenosine A2A Receptor” (J Med Chem, 2016)

Key:
[1] = system: Adenosine A2 receptor (Homo sapiens), P29275+P29274 [W246A]; experiment: Displacement of [3H]ZM-241,385 from human N-terminal FLAG-tagged adenosine A2A receptor W246A 6.48 mutant expressed in HEK293 cell membrane assessed as decrease in radioligand residence time at 10 uM by microbeta scintillation counting method relative to control; type: cell membranes
Outline: (§1)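 Dissociation assay on HEK293 membranes (WT stable, 15 µg; W246A transient, 4 µg). Preequilibration with 2.5 nM [3H]ZM-241,385 for 1 h at 4 °C. Dissociation started with 100 µM NECA ± 100 µM compound (WT, times over 180 min) or 10 µM ZM-241,385 ± 10 µM compound (mutant, over 30 min). Filtration, scintillation counting. One-phase dissociation fit gave residence time versus control. ≥3 assays in duplicate.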

Adenosine receptor A2a [2] = target: T1, Adenosine receptor A2a (Homo sapiens, UniProt P29274); experiment: Displacement of [3H]ZM-241,385 from human N-terminal FLAG-tagged adenosine A2A receptor expressed in HEK293 cell membrane assessed as radioligand binding at 10 uM by microbeta scintillation counting method relative to control; type: cell membranes
Outline: (§2)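 Membranes from HEK293 cells stably expressing hA2AAR-WT (15 µg protein) or transiently expressing W246A mutant (4 µg; harvested 48 h post-transfection), ADA-treated. Incubated 2 h at 25 °C in 50 mM Tris-HCl pH 7.4 with 2.5 nM [3H]ZM-241,385 ± 10 µM test compound; filtration, scintillation counting. 100% = no compound; 0% = nonspecific (100 µM NECA for WT, 10 µM ZM-241,385 for mutant). Means of ≥3 independent assays in duplicate.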

[3] = system: Adenosine A2 receptor (Homo sapiens), P29275+P29274 [W246A]; experiment: Displacement of [3H]ZM-241,385 from human N-terminal FLAG-tagged adenosine A2A receptor W246A 6.48 mutant expressed in HEK293 cell membrane assessed as radioligand binding at 10 uM by microbeta scintillation counting method relative to control; type: cell membranes; outline: as §2
Adenosine A2 receptor = Adenosine A2 receptor (Homo sapiens, UniProt P29275+P29274, W246A); experiment: Displacement of [3H]ZM-241,385 from human N-terminal FLAG-tagged adenosine A2A receptor W246A 6.48 mutant expressed in HEK293 cell membrane by microbeta scintillation counting method; type: cell membranes
Outline: (§3)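 Competition binding to ADA-treated HEK293 membranes, WT receptor stably expressed (15 µg protein) or W246A mutant transiently expressed (4 µg). 2.5 nM [3H]ZM-241,385 with increasing compound concentrations, 2 h at 25 °C in 50 mM Tris-HCl pH 7.4. Filtration and scintillation counting. IC50 from a one-site fit. Nonspecific binding: 100 µM NECA (WT) or 10 µM ZM-241,385 (mutant). ≥3 independent assays in duplicate. Fold change = WT IC50 / mutant IC50.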

Adenosine receptor A2a [4] = target: T1, Adenosine receptor A2a; experiment: Displacement of [3H]ZM-241,385 from human N-terminal FLAG-tagged adenosine A2A receptor expressed in HEK293 cell membrane by microbeta scintillation counting method; type: cell membranes; outline: as §3
HEK293 = experiment: Ratio of IC50 for human N-terminal FLAG-tagged adenosine A2A receptor expressed in HEK293 cell membrane to IC50 for human N-terminal FLAG-tagged adenosine A2A receptor W246A 6.48 mutant expressed in HEK293 cell membrane; type: cell-based; outline: as §3
[5] = system: Adenosine A2 receptor (Homo sapiens), P29275+P29274 [W246A]; experiment: Displacement of [3H]ZM-241,385 from human N-terminal FLAG-tagged adenosine A2A receptor W246A 6.48 mutant expressed in HEK293 cell membrane assessed as radioligand residence time at 10 uM by microbeta scintillation counting method; type: cell membranes; outline: as §1
Adenosine receptor A2a [6] = target: T1, Adenosine receptor A2a; experiment: Displacement of [3H]ZM-241,385 from human N-terminal FLAG-tagged adenosine A2A receptor expressed in HEK293 cell membrane assessed as radioligand residence time at 100 uM by microbeta scintillation counting method; type: cell membranes; outline: as §1
Adenosine receptor A2a [7] = target: T1, Adenosine receptor A2a; experiment: Displacement of [3H]ZM-241,385 from human N-terminal FLAG-tagged adenosine A2A receptor expressed in HEK293 cell membrane assessed as decrease in radioligand residence time at 100 uM by microbeta scintillation counting method relative to control; type: cell membranes; outline: as §1

T1 sequence (P29274 whole entry): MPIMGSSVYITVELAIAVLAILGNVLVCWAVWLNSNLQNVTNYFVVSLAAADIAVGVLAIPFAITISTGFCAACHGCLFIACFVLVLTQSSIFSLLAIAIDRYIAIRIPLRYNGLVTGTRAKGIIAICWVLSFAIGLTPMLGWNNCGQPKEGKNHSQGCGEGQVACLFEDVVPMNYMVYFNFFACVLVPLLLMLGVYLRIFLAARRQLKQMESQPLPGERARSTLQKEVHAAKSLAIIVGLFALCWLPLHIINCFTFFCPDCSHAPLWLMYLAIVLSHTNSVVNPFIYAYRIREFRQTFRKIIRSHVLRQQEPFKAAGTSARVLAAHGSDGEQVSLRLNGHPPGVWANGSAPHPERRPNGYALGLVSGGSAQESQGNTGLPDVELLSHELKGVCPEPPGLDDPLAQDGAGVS

Compound	Activity (Adenosine receptor A2a [2]) [%]	Activity [3] [%]	other results
Cl.NC(N)=NC(=O)c1nc(Cl)c(NCCc2ccc3c(c2)OCO3)nc1N	35	1	fold change (FC) [1]: 2.3; IC50 (Adenosine A2 receptor): 0.07 µM; IC50 (Adenosine receptor A2a [4]): 5.6 µM; Ratio IC50 (HEK293): 80; TIME [5]: 0.02 h; TIME (Adenosine receptor A2a [6]): 1.02 h
N=C(N)NC(=O)c1nc(Cl)c(NCCc2nnn[nH]2)nc1N	99	101	
CCN(CC)CCNc1nc(N)c(C(=O)NC(=N)N)nc1Cl	85	53	
N=C(N)NC(=O)c1nc(Cl)c(NCCS(=O)(=O)Cc2ccccc2)nc1N	82	18	
N=C(N)NC(=O)c1nc(Cl)c(NCC(=O)O)nc1N	88	111	
NC(N)=NC(=O)c1nc(Cl)c(NCCc2ccc(OC(F)(F)F)cc2)nc1N	63	5.2	
N#CCCNc1nc(N)c(C(=O)NC(=N)N)nc1Cl	65	17	
N=C(N)NC(=O)c1nc(Cl)c(NCc2ccncc2)nc1N	87	73	
N=C(N)NC(=O)c1nc(Cl)c(N2CCCCCC2)nc1N [N,N-HEXAMETHYLENEAMILORIDE]	30	1.8	fold change (FC) [1]: 1.9; fold change (FC) (Adenosine receptor A2a [7]): 2.2; IC50 (Adenosine A2 receptor): 0.27 µM; IC50 (Adenosine receptor A2a [4]): 5.1 µM; Ratio IC50 (HEK293): 19; TIME [5]: 0.0233 h; TIME (Adenosine receptor A2a [6]): 0.467 h
CCOc1ccc(CCNc2nc(N)c(C(=O)N=C(N)N)nc2Cl)cc1.O=C(O)C(F)(F)F	27	3.5	fold change (FC) [1]: 2.1; fold change (FC) (Adenosine receptor A2a [7]): 1.5; IC50 (Adenosine A2 receptor): 0.05 µM; IC50 (Adenosine receptor A2a [4]): 3.4 µM; Ratio IC50 (HEK293): 76; TIME [5]: 0.0217 h; TIME (Adenosine receptor A2a [6]): 0.667 h
NC(N)=NC(=O)c1nc(Cl)c(NC2Cc3ccccc3C2)nc1N	68	6.6	
C=CCOc1ccc(CCNc2nc(N)c(C(=O)N=C(N)N)nc2Cl)cc1	43	2.2	
N=C(N)NC(=O)c1nc(Cl)c(NCc2ccc(F)cc2)nc1N	96	48	
COc1ccc(CCNc2nc(N)c(C(=O)N=C(N)N)nc2Cl)cc1OC	51	1.8	
COc1ccc(CCNc2nc(N)c(C(=O)N=C(N)N)nc2Cl)cc1.Cl	31	-0.4	fold change (FC) [1]: 1.3; fold change (FC) (Adenosine receptor A2a [7]): 1.5; IC50 (Adenosine A2 receptor): 0.12 µM; IC50 (Adenosine receptor A2a [4]): 4.4 µM; Ratio IC50 (HEK293): 37; TIME [5]: 0.0333 h; TIME (Adenosine receptor A2a [6]): 0.733 h
NC(N)=NC(=O)c1nc(Cl)c(NCCc2ccc(Br)cc2)nc1N	67	4.8	
N=C(N)NC(=O)c1nc(Cl)c(NCCNCc2ccccc2)nc1N	90	65	

Compound	Activity (Adenosine receptor A2a [2]) [%]	Activity [3] [%]	other results
NC(N)=NC(=O)c1nc(Cl)c(NCCc2ccc([N+](=O)[O-])cc2)nc1N	68	5.8	
N=C(N)NC(=O)c1nc(Cl)c(NCc2ccccc2)nc1N	77	21	
NC(N)=NC(=O)c1nc(Cl)c(NCCCc2ccccc2)nc1N	60	9	
N=C(N)NC(=O)c1nc(Cl)c(NCc2cccnc2)nc1N	71	46	
NC(N)=NC(=O)c1nc(Cl)c(NCCc2ccc(O)cc2)nc1N	72	9.5	
CCOC(=O)CCNc1nc(N)c(C(=O)NC(=N)N)nc1Cl	87	48	
N=C(N)NC(=O)c1nc(Cl)c(NCCc2ccccc2)nc1N	54	1.1	
CCCCOc1ccc(CCNc2nc(N)c(C(=O)N=C(N)N)nc2Cl)cc1	66	3.4	
N=C(N)NC(=O)c1nc(Cl)c(N)nc1N	71	11	
N=C(N)NC(=O)c1nc(Cl)c(NCCSCc2ccccc2)nc1N	84	35	
COc1cccc(CCNc2nc(N)c(C(=O)N=C(N)N)nc2Cl)c1.Cl	41	5.4	fold change (FC) [1]: 3.4; fold change (FC) (Adenosine receptor A2a [7]): 1.5; IC50 (Adenosine A2 receptor): 0.25 µM; IC50 (Adenosine receptor A2a [4]): 8.1 µM; Ratio IC50 (HEK293): 32; TIME [5]: 0.0133 h; TIME (Adenosine receptor A2a [6]): 0.7 h
N=C(N)NC(=O)c1nc(Cl)c(NCCC(=O)O)nc1N	96	70	
Cc1ccc(CCNc2nc(N)c(C(=O)N=C(N)N)nc2Cl)cc1	50	2.1	
NC(N)=NC(=O)c1nc(Cl)c(NCCc2ccc(Cl)cc2)nc1N	92	32	
Cc1ccc(S(=O)(=O)NCCNc2nc(N)c(C(=O)NC(=N)N)nc2Cl)cc1	85	32	
NC(N)=NC(=O)c1nc(Cl)c(NCCc2ccc(OCc3ccccc3)cc2)nc1N	75	4	
NC(N)=NC(=O)c1nc(Cl)c(NCCc2ccc(Cl)c(Cl)c2)nc1N	82	11	
